Experimental data taken from ChEMBL document CHEMBL1122659, “Synthesis of some phosphonates with antiherpetic activity” (1984).
In brackets after ≈: the same amount, converted by molar mass. Blank lines part the entries; values can stand above or below the molecule they belong to. Activity calls are given as the source filed them. The calls are words filed in the database; no cut-off is given here.

Columns and labels:
Oryctolagus cuniculus = species on record: Oryctolagus cuniculus; assay: In vitro ability to inhibit the herpes HSV-2 virus; Inactive; assay type: functional, organism-based; conditions: herpes simplex virus
[1] = In vitro ability to inhibit the herpes HSV-2 virus; assay type: functional, herpes simplex virus; conditions: Oryctolagus cuniculus
Cavia porcellus [2] = species on record: Cavia porcellus; assay: Effect of compound in a vanishing cream on the development of Herpetic vesicles in Guinea pigs infected intradermally with Herpes virus Hominis, Type 1,AA strain on day 5 at 5% concentration; assay type: functional
Procedure, shortened: (§1)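 Albino Hartley guinea pigs (350–400 g) were infected intradermally with 0.05 mL undiluted HSV-1 AA strain, delivered by vaccination gun into a 12 mm circle on an epilated flank. Test agent was applied as a topical cream starting 24 h postinfection. Lesions were scored daily for mean vesicle score over days 1–5.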

Cavia porcellus [3] = species on record: Cavia porcellus; assay: Effect of compound in a vanishing cream base on the development of Herpetic vesicles in Guinea pigs infected intradermally with Herpesvirus Hominis, Type 1, AA strain and the virus titer was determined at 10% conc. on day 3; assay type: functional
Cavia porcellus [4] = species on record: Cavia porcellus; assay: Effect of compound in a vanishing cream on the development of Herpetic vesicles in Guinea pigs infected intradermally with Herpes virus Hominis, Type 1,AA strain on day 2 at 10 % concentration; assay type: functional; procedure, shortened: as §1
Cavia porcellus [5] = species on record: Cavia porcellus; assay: Effect on the growth of Herpes simplex Type 1 on the skin of Guinea pigs infected intradermally on day 1 at 5 % concentration; assay type: functional
Procedure, shortened: (§2)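 Guinea pigs (Hartley, 350–400 g) were infected intradermally on an epilated flank with undiluted HSV-1 AA strain and treated with topical cream. Supernatants of lesion skin scrapings were diluted 10⁻¹ to 10⁻⁸ and titered by plaque assay on BSC-1 monolayers in triplicate: 1 h adsorption at 37 °C, agarose overlay, 4 days at 37 °C, formalin fixation, crystal violet staining, plaques counted.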

Cavia porcellus [6] = species on record: Cavia porcellus; assay: Effect of compound in a vanishing cream base on the development of Herpetic vesicles in Guinea pigs infected intradermally with Herpesvirus Hominis, Type 1, AA strain and the virus titer was determined at 5% conc. on day 2; assay type: functional
Cavia porcellus [7] = species on record: Cavia porcellus; assay: Effect of compound in a vanishing cream on the development of Herpetic vesicles in Guinea pigs infected intradermally with Herpes virus Hominis, Type 1,AA strain on day 1 at 5 % concentration; assay type: functional; procedure, shortened: as §1
Cavia porcellus [8] = species on record: Cavia porcellus; assay: Effect of compound in a vanishing cream on the development of Herpetic vesicles in Guinea pigs infected intradermally with Herpes virus Hominis, Type 1,AA strain on day 4 at 5 % concentration; assay type: functional; procedure, shortened: as §1
Mus musculus [9] = species on record: Mus musculus; assay: Average survival rate of mice infected intravaginally with herpes simplex virus type 2 at daily dosage of 10%(treatment initiated 4-h postinfection and continued for 7 days); assay type: functional
Procedure, shortened: (§3)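 Mice infected intravaginally with HSV-2. Test agent suspended in gum tragacanth and applied intravaginally. Survival recorded.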

Cavia porcellus [10] = species on record: Cavia porcellus; assay: Effect of compound in a vanishing cream on the development of Herpetic vesicles in Guinea pigs infected intradermally with Herpes virus Hominis, Type 1,AA strain on day 4 at 10 % concentration; assay type: functional; procedure, shortened: as §1
Cavia porcellus [11] = species on record: Cavia porcellus; assay: Effect of compound in a vanishing cream base on the development of Herpetic vesicles in Guinea pigs infected intradermally with Herpesvirus Hominis, Type 1, AA strain and the virus titer was determined at 10% conc. on day 2; assay type: functional
Cavia porcellus [12] = species on record: Cavia porcellus; assay: Effect on the development of Herpetic vesicles in Guinea pigs infected intradermally with Herpes virus Hominis, Type 1,AA strain on day 3 at 5 % concentration; assay type: functional
Procedure, shortened: (§4)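 Albino Hartley guinea pigs (350–400 g) were infected intradermally with 0.05 mL undiluted HSV-1 AA strain, delivered by vaccination gun into a 12 mm marked area on an epilated flank. Topical cream treatment followed. Vesicle development was scored daily.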

Cavia porcellus [13] = species on record: Cavia porcellus; assay: Effect on the growth of Herpes simplex Type 1 on the skin of Guinea pigs infected intradermally on day 4 at 5 % concentration; assay type: functional; procedure, shortened: as §2
Cavia porcellus [14] = species on record: Cavia porcellus; assay: Effect of compound in a vanishing cream on the development of Herpetic vesicles in Guinea pigs infected intradermally with Herpes virus Hominis, Type 1,AA strain on day 1 at 10 % concentration; assay type: functional; procedure, shortened: as §1
Cavia porcellus [15] = species on record: Cavia porcellus; assay: Effect of compound in a vanishing cream base on the development of Herpetic vesicles in Guinea pigs infected intradermally with Herpesvirus Hominis, Type 1, AA strain and the virus titer was determined at 10% conc. on day 5; assay type: functional
Mus musculus [16] = species on record: Mus musculus; assay: Average survival rate of mice infected intravaginally with herpes simplex virus type 2 at daily dosage of 5%(treatment initiated 4-h postinfection and continued for 7 days); assay type: functional; procedure, shortened: as §3
Cavia porcellus [17] = species on record: Cavia porcellus; assay: Effect of compound in a vanishing cream base on the development of Herpetic vesicles in Guinea pigs infected intradermally with Herpesvirus Hominis, Type 1, AA strain and the virus titer was determined at 5% conc. on day 1; assay type: functional
Mus musculus [18] = species on record: Mus musculus; assay: Percent survival rate of mice infected intravaginally with herpes simplex virus type 2 at daily dosage of 5%(treatment initiated 4-h postinfection and continued for 7 days); assay type: functional; procedure, shortened: as §3
Mus musculus [19] = species on record: Mus musculus; assay: Percent survival rate of mice infected intravaginally with herpes simplex virus type 2 at daily dosage of 10%(treatment initiated 4-h postinfection and continued for 7 days); assay type: functional; procedure, shortened: as §3
Cavia porcellus [20] = species on record: Cavia porcellus; assay: Effect of compound in a vanishing cream on the development of Herpetic vesicles in Guinea pigs infected intradermally with Herpes virus Hominis, Type 1,AA strain on day 3 at 10 % concentration; assay type: functional; procedure, shortened: as §1
Cavia porcellus [21] = species on record: Cavia porcellus; assay: Effect on the development of Herpetic vesicles in Guinea pigs infected intradermally with Herpes virus Hominis, Type 1,AA strain on day 2 at 5 % concentration; assay type: functional; procedure, shortened: as §4
Cavia porcellus [22] = species on record: Cavia porcellus; assay: Effect of compound in a vanishing cream base on the development of Herpetic vesicles in Guinea pigs infected intradermally with Herpesvirus Hominis, Type 1, AA strain and the virus titer was determined at 5% conc. on day 4; assay type: functional
Cavia porcellus [23] = species on record: Cavia porcellus; assay: Effect on the development of Herpetic vesicles in Guinea pigs infected intradermally with Herpes virus Hominis, Type 1,AA strain on day 1 at 5 % concentration; assay type: functional; procedure, shortened: as §4
Mus musculus [24] = species on record: Mus musculus; assay: Percent survival rate of mice infected intravaginally with herpes simplex virus type 2 at daily dosage of 2.5%(treatment initiated 4-h postinfection and continued for 7 days); assay type: functional; procedure, shortened: as §3
Cavia porcellus [25] = species on record: Cavia porcellus; assay: Effect on the growth of Herpes simplex Type 1 on the skin of Guinea pigs infected intradermally on day 2 at 5 % concentration; assay type: functional; procedure, shortened: as §2
Cavia porcellus [26] = species on record: Cavia porcellus; assay: Effect of compound in a vanishing cream on the development of Herpetic vesicles in Guinea pigs infected intradermally with Herpes virus Hominis, Type 1,AA strain on day 5 at 10 % concentration; assay type: functional; procedure, shortened: as §1
Cavia porcellus [27] = species on record: Cavia porcellus; assay: Effect of compound in a vanishing cream base on the development of Herpetic vesicles in Guinea pigs infected intradermally with Herpesvirus Hominis, Type 1, AA strain and the virus titer was determined at 10% conc. on day 1; assay type: functional
Cavia porcellus [28] = species on record: Cavia porcellus; assay: Effect on the growth of Herpes simplex Type 1 on the skin of Guinea pigs infected intradermally on day 3 at 5 % concentration; assay type: functional; procedure, shortened: as §2
Cavia porcellus [29] = species on record: Cavia porcellus; assay: Effect of compound in a vanishing cream on the development of Herpetic vesicles in Guinea pigs infected intradermally with Herpes virus Hominis, Type 1,AA strain on day 2 at 5 % concentration; assay type: functional; procedure, shortened: as §1
Cavia porcellus [30] = species on record: Cavia porcellus; assay: Effect of compound in a vanishing cream on the development of Herpetic vesicles in Guinea pigs infected intradermally with Herpes virus Hominis, Type 1,AA strain on day 3 at 5 % concentration; assay type: functional; procedure, shortened: as §1
Cavia porcellus [31] = species on record: Cavia porcellus; assay: Effect on the growth of Herpes simplex Type 1 on the skin of Guinea pigs infected intradermally on day 1 at 5% concentration; assay type: functional
Procedure, shortened: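 Guinea pigs were infected intradermally with HSV-1 on an epilated flank and treated topically with cream. Virus in skin-scraping supernatants was titered by plaque assay on BSC-1 monolayers. Dilutions of 10⁻¹ to 10⁻⁸ in Eagle's medium with 2% FCS were plated in triplicate and adsorbed 1 h at 37 °C. An agarose overlay followed, with 4 days' incubation, formalin fixation, crystal violet staining and plaque counting.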

Cavia porcellus [32] = species on record: Cavia porcellus; assay: Effect on the development of Herpetic vesicles in Guinea pigs infected intradermally with Herpes virus Hominis, Type 1,AA strain on day 4 at 5 % concentration; assay type: functional; procedure, shortened: as §4
Cavia porcellus [33] = species on record: Cavia porcellus; assay: Effect on the development of Herpetic vesicles in Guinea pigs infected intradermally with Herpes virus Hominis, Type 1,AA strain on day 1 at 5% concentration; assay type: functional
Procedure, shortened: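 Hartley albino guinea pigs (350–400 g) were infected with undiluted HSV-1 AA strain, 0.05 mL placed in a 12-mm circle on an epilated flank and given intradermally by vaccination gun. Test article was a topical cream, with treatment starting 24 h postinfection. Mean vesicle score was recorded on days 1–5 against placebo and nonmedicated groups.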

MIC (Oryctolagus cuniculus): inactive
Compound: CCOP(=O)(CCOc1ccc(OC(C)=O)cc1)OCC

Compound: CCCOP(=O)(CCCCCCOc1ccc(OC)cc1Cl)OCCC
MIC [1]: 6 µg/mL (≈ 14.7 µM)

Compound: CCOP(=O)(OCC)C(CCCCCCOc1ccc(OC)cc1Cl)C(C)=O (stereo not drawn)
MIC [1]: 6 µg/mL (≈ 13.8 µM)

MIC (Oryctolagus cuniculus): inactive
Compound: CCOP(=O)(CCCCCCCCOc1ccc(OC)cc1Cl)OCC

Compound: CCOC(=O)c1ccc(OCCCCCCP(=O)(OCC)OCC)cc1
MIC [1]: 6 µg/mL (≈ 15.5 µM)

Compound: CCOP(=O)(OCC)C(CCCCOc1ccc(OC)cc1Cl)C(C)=O (stereo not drawn)
MIC [1]: 12 µg/mL (≈ 29.5 µM)

Compound: CCOP(=O)(CCOc1ccc(O)cc1)OCC
MIC (Oryctolagus cuniculus): inactive

Compound: CCOP(=O)(OCC)C(CCCCCCCCOc1ccc(OC)cc1Cl)C(C)=O (stereo not drawn)
MIC [1]: 6 µg/mL (≈ 13 µM)

Compound: CCOP(=O)(CCCCCCOc1ccc(OC)cc1Cl)OCC [FOSARILATE]
Mean vesicle score (Cavia porcellus [2]): 0.67
Log TCID50/mg (Cavia porcellus [3]): <1.6
Mean vesicle score (Cavia porcellus [4]): 0.83
Log geometric mean (Cavia porcellus [5]): 4.23 pfu mg-1
Log TCID50/mg (Cavia porcellus [6]): <1.41
Mean vesicle score (Cavia porcellus [7]): 0.75
Mean vesicle score (Cavia porcellus [8]): 1
Average survival (Mus musculus [9]): >11.3 days
Mean vesicle score (Cavia porcellus [10]): 0.92
Log TCID50/mg (Cavia porcellus [11]): <1.34
Mean vesicle score (Cavia porcellus [12]): 0.5
Log geometric mean (Cavia porcellus [13]): 0.76 pfu mg-1
Mean vesicle score (Cavia porcellus [14]): 0.67
Log TCID50/mg (Cavia porcellus [15]): <1.25
Average survival (Mus musculus [16]): >10.5 days
Log TCID50/mg (Cavia porcellus [17]): 3.94
Survival (Mus musculus [18]): 50%
Survival (Mus musculus [19]): 60%
Mean vesicle score (Cavia porcellus [20]): 0.91
Mean vesicle score (Cavia porcellus [21]): 0.75
Log TCID50/mg (Cavia porcellus [22]): <1.25
Mean vesicle score (Cavia porcellus [23]): 0.5
Survival (Mus musculus [24]): 30%
Log geometric mean (Cavia porcellus [25]): 0.96 pfu mg-1
Mean vesicle score (Cavia porcellus [26]): 1.1
Log TCID50/mg (Cavia porcellus [27]): 3.18
MIC [1]: 3 µg/mL (≈ 7.92 µM)
Log geometric mean (Cavia porcellus [28]): 0.79 pfu mg-1
Mean vesicle score (Cavia porcellus [29]): 1.17
Mean vesicle score (Cavia porcellus [30]): 0.75

MIC (Oryctolagus cuniculus): inactive
Compound: CCOP(=O)(CCCOc1ccc(OC)cc1Cl)OCC

MIC (Oryctolagus cuniculus): inactive
Compound: CCOP(=O)(CCCCCCOc1ccc(C(=O)O)cc1)OCC

MIC (Oryctolagus cuniculus): inactive
Compound: CCOP(=O)(CCCCCCOc1ccc(Cl)cc1)OCC

Compound: Nc1nc2c(ncn2COCCO)c(=O)[nH]1 [ACYCLOVIR]
Log geometric mean (Cavia porcellus [31]): 4.3 pfu mg-1
Mean vesicle score (Cavia porcellus [32]): 1
Log geometric mean (Cavia porcellus [13]): 2.13 pfu mg-1
Mean vesicle score (Cavia porcellus [33]): 0.58
Mean vesicle score (Cavia porcellus [21]): 0.83
Log geometric mean (Cavia porcellus [25]): 4.09 pfu mg-1
Log geometric mean (Cavia porcellus [28]): 3.31 pfu mg-1
